From ChEMBL document CHEMBL1139386, “Discovery of novel CB2 receptor ligands by a pharmacophore-based virtual screening workflow” (J Med Chem, 2009)
pEC50, pKi: −log10 of the molar value.

How the values were obtained:
[1] = species: Homo sapiens; assay: Selectivity ratio of Ki for human CB1 receptor to Ki for human CB2 receptor
Procedure, shortened: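 Ki ratio from radioligand displacement on membranes overexpressing human CB1 (7.16 µg, 0.39 nM radioligand) or CB2 (3.8 µg, 0.11 nM radioligand). Incubation 90 min at 30 °C in Tris/EGTA/MgCl2/BSA buffer, pH 7.4, then GF/C filtration and scintillation counting; nonspecific binding with 10 µM reference ligand. IC50 from Hill plots; three independent experiments in triplicate.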

[2] = Selectivity ratio of Ki for CB1 receptor to Ki for CB2 receptor
[3] = target: T1, Cannabinoid receptor 2 (Homo sapiens, UniProt P34972); assay: Binding affinity to CB2 receptor
[4] = target: T2, Cannabinoid receptor 1 (Homo sapiens, UniProt P21554); assay: Binding affinity to CB1 receptor
[5] = target: T1, Cannabinoid receptor 2; assay: Displacement of [3H]CP-55940 from human recombinant CB2 receptor
Procedure, shortened: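 Membranes from cells recombinantly overexpressing CB2 (Bmax 4.7 pmol/mg protein), 3.8 µg, in binding buffer (50 mM Tris-HCl, 2.5 mM EGTA, 5 mM MgCl2, 0.5 mg/mL fatty-acid-free BSA, pH 7.4) with 0.11 nM radioligand. Compounds were tested at varying concentrations, with nonspecific binding defined by 10 µM reference ligand. Incubation was 90 min at 30 °C, followed by PEI-soaked GF/C filtration and scintillation counting. Data were normalized and Hill-linearized to give IC50 and Ki (three experiments, triplicate).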

[6] = target: T2, Cannabinoid receptor 1; assay: Displacement of [3H]CP-55940 from human recombinant CB1 receptor
[7] = target: T1, Cannabinoid receptor 2; assay: Agonist activity at human CB2 receptor expressed in CHO-K1 cells assessed as forskolin-stimulated cAMP release; assay type: functional, cell-based; conditions: filed as partial agonist
Procedure, shortened: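 CHO-K1 cells expressing hCB2, plated at 3×10^5 cells/mL overnight, were preincubated 10 min in supplement-free RPMI 1640 with 500 µM IBMX. Test compounds were added at several concentrations for 30 min at 37 °C, then 20 µM forskolin for a further 30 min at 37 °C. Intracellular cAMP was read by EFC chemiluminescence, with a high-affinity CB ligand as positive control.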

T1 sequence (P34972 whole entry): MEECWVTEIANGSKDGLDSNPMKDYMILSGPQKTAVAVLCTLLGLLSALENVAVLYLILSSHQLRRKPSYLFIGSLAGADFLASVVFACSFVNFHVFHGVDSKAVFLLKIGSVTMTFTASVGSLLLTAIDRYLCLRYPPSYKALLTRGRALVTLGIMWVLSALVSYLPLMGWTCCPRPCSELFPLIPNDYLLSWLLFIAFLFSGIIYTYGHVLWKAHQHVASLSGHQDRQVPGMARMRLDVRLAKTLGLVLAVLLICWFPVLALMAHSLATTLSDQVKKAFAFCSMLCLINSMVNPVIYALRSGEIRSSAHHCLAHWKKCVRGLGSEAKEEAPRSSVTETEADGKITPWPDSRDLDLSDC
T2 sequence (P21554 whole entry): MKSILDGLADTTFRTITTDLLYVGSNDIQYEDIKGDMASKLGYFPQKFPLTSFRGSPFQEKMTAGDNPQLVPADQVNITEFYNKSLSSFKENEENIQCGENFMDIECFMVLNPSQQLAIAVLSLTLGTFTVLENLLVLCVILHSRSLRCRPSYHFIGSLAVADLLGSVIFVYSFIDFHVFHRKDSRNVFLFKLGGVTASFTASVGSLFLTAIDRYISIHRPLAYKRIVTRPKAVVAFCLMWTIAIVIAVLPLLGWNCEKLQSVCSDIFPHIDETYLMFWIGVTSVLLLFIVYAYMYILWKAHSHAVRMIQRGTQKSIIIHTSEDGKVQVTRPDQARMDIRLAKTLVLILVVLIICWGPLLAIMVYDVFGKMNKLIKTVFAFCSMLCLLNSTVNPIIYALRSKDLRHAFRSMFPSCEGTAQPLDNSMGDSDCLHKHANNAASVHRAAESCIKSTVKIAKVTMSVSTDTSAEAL

SMILES	Ratio Ki [1]	pKi [5]	pKi [6]	further results
CC1CCN(C(=O)c2ccc3c(c2)c2c(n3S(C)(=O)=O)CN(C3CCCC3)C2)CC1	35	–	–	–
CN1CCCC[C@@H]1Cn1cc(C(=O)c2cc([N+](=O)[O-])ccc2I)c2ccccc21	–	–	–	Ratio Ki [2]: 331; pKi [3]: 7.82; pKi [4]: 5.30
CCCCCN(CCCCC)C(=O)c1ccccc1C(=O)Nc1ccc(Br)cc1	> 2	> 7.60	< 7.30	–
CCOc1ccc(N(CC(=O)N[C@@H](C)CC)S(=O)(=O)c2ccc(Br)cc2)cc1	> 2	> 7.60	< 7.30	–
CCS(=O)(=O)n1c2c(c3cc(C(=O)N4CCC(OC)CC4)ccc31)CN(C1CCCC1)C2	77	–	–	–
CCCCCC(C)(C)c1cc(OC)c2c(c1)OC(C)(C)[C@@H]1CCC(C)=C[C@@H]21	174	–	–	–
CCCn1cc(C(=O)c2ccc(C)c3ccccc23)c2ccccc21	173	–	5.98	–
CCCCCCC(C)(C)c1cc(OC)c([C@H]2C=C(CO)[C@@H]3C[C@H]2C3(C)C)c(OC)c1	–	–	–	pKi [4]: 5.00
CCCCCCc1cc(O)c2c(c1)OC(C)(C)C1=C2CCN(C)C1	> 27	8.75	< 7.30	Activity [7]: Partial agonist
CCCCCCC(C)(C)c1cc(OC)c([C@@]2(O)CCC[C@@H](C)C2)c(OC)c1	220	7.64	5.30	–
Cc1cccc(-c2nnc(SCC(=O)NC3CCCCC3)n2Cc2ccccc2)c1	> 2	> 7.60	< 7.30	–
CCCCCCC(C)(C)c1cc(O)c2c(c1)oc(=O)c1ccc(O)cc12	488	9.09	6.40	–
O=C(NCC1CCOCC1)c1cnc(Nc2ccc(Cl)cc2Cl)nc1C(F)(F)F [GW842166X]	> 600	–	–	pEC50 [6]: < 4.52
COc1ccc2c(c1)c(CN1CCOCC1)c(C)n2C(=O)c1cccc(Cl)c1Cl	153	–	–	–
CCCCCn1c(C)c(C(=O)c2c(OC)ccc3ccccc23)c2ccccc21	34	–	5.86	–
CCc1ccccc1NC(=O)CSc1nnc(-c2ccccc2OC)n1-c1ccccc1	> 23	8.68	< 7.30	–
CCCCCn1cc(C(=O)c2cc3ccccc3cc2OC)c2ccccc21	–	–	–	Ratio Ki [2]: 53; pKi [3]: 8.14; pKi [4]: 6.42
CCCn1c(C)c(C(=O)c2cccc3cc(OC)ccc23)c2ccccc21	> 333	–	< 5.00	–
CCCCSc1nc2c(c(=O)n1CCc1ccccc1)C1(CCCC1)Cc1ccccc1-2	> 2	> 7.60	< 7.30	–
CC(=O)n1c2c(c3cc(C(=O)N4CCC(C)CC4)ccc31)CN(C1CCCC1)C2	26	–	–	–
COc1ccc2c(c1)c(CCN1CCOCC1)c(C)n2C(=O)c1cccc(Cl)c1Cl	–	–	–	Ratio Ki [2]: 160
COc1ccc(OC)c(N(CC(=O)NCc2ccncc2)S(=O)(=O)c2ccc(C)cc2)c1	> 37	8.87	< 7.30	–
CCCC(C)(C)c1ccc2c(c1)OC(C)(C)[C@@H]1CC=C(C)C[C@@H]21	35	10.64	9.10	Ratio Ki [2]: 199; pKi [3]: 8.47; pKi [4]: 6.17
CCCCCCC(C)(C)c1cc(OC)c(C2(O)CCOCC2)c(OC)c1	> 29	6.47	< 5.00	–
CCCN1Cc2c(n(S(=O)(=O)CC)c3ccc(C(=O)N4CCC(C)CC4)cc23)C1	54	–	–	–
COc1ccc2c(c1)c(CC(=O)N1CCOCC1)c(C)n2C(=O)c1cccc(Cl)c1Cl	146	–	–	–
